Experiment [1] concerns the target T1, Protein S100-B (Rattus norvegicus, UniProt P04631).
T1 sequence (P04631 whole entry): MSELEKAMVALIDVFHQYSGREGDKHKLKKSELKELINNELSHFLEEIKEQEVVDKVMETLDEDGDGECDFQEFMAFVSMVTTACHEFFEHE
Briefly: Displacement of TAMRA-TRTK12 from recombinant rat calcium loaded S100-B by […] analysis.

A short description of experiment [2]: Growth inhibition of human WM115 cells expressing low levels of S100-B by SYBR Green based fluorescence method. The class given is functional, cell-based. The conditions noted are these: WM-115.
A short description of experiment [3]: Growth inhibition of human WM115 cells expressing high levels of S100-B by SYBR Green based fluorescence method. The class given is functional, cell-based. To be noted: WM-115.
Experiment [4] has as its target T1, Protein S100-B. The experiment in a line: Displacement of TAMRA-TRTK12 from recombinant rat calcium loaded S100-B by fluorescence polarization competition assay.
Experiment [5] deals with T2, Protein S100-B (Rattus norvegicus) (UniProt P04631).
T2 sequence (whole entry): T1 sequence (P04631 whole entry)
Briefly: Displacement of TAMRA-TRTK12 from recombinant rat calcium loaded S100-B at <1 mM by fluorescence polarization competition assay.

The target in experiment [6] is T1, Protein S100-B. Briefly: Binding affinity to recombinant rat calcium loaded S100-B by isothermal titration calorimetry.
For experiment [7], the target named is T1, Protein S100-B. Briefly: Binding affinity to recombinant rat calcium loaded S100-B by fluorescence spectrophotometric analysis. Put shortly: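 Competition fluorescence polarization against 10 nM TAMRA-labelled TRTK12 peptide (CapZ residues 265–276) with 1 µM Ca2+-loaded rat S100B. Buffer: 50 mM HEPES pH 7.2, 100 mM KCl, 15 mM NaCl, 10 mM CaCl2, 0.01% Triton X-100, 0.5% DMSO. Compounds titrated from the highest concentration possible. Read at room temperature (ex 544/em 590 nm). KD calculated from the IC50 using the Nikolovska-Coleska equation.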

Calls of active or inactive are those of the source. The rule behind the calls is not given here.

As for `N=C(N)c1ccc(Oc2ccc(-c3cc4ccc(C(=N)N)cc4[nH]3)cc2)cc1`, on Protein S100-B [1], the Kd stood at 6 µM. Also, the EC50 in experiment [2] and in experiment [3] was less than 1 µM throughout. Moreover, the IC50 at Protein S100-B [4] came to 66.6 µM.

`c1cc(C2=NCCCN2)ccc1OCCCCCCCCOc1ccc(C2=NCCCN2)cc1`: the EC50 turned out to be 37.9 µM in experiment [2] and 24.8 µM in experiment [3]. Further, in experiment [5], the result was inactive.

On to `c1cc(C2=NCCN2)ccc1OCCCCCCCOc1ccc(C2=NCCN2)cc1`, for which the Kd at Protein S100-B [1] is 203 µM. Further, the EC50 is 21.2 µM in experiment [2] and 32.2 µM in experiment [3]. Moreover, in experiment [5], the outcome was inactive.

With `c1cc(C2=NCCN2)ccc1OCCCCCCOc1ccc(C2=NCCN2)cc1`, the EC50 worked out at 34.5 µM in experiment [2] and 52 µM in experiment [3]. Besides, the outcome in experiment [5] was inactive.

Turning to `c1cc(C2=NCCCCN2)ccc1OCCCCCCOc1ccc(C2=NCCCCN2)cc1`, the EC50 in experiment [2] turned out to be 301 µM; in experiment [3], 264 µM. For the same molecule, in experiment [5], the outcome was inactive.

As for `CCCN(CCCOc1ccc(C(=N)N)cc1)CCCOc1ccc(C(=N)N)cc1`, the EC50 in experiment [2] worked out at 500 µM; in experiment [3], 864 µM.

Turning to `N=C(NC(=O)Nc1ccccc1)c1ccc(OCCCCCCCOc2ccc(C(=N)NC(=O)Nc3ccccc3)cc2)cc1`, the EC50 in experiment [2] turned out to be 0.5 µM; in experiment [3], 0.4 µM.

With `N=C(NCCCCCN)c1ccc(OCCCCCOc2ccc(C(=N)NCCCCCN)cc2)cc1`, the Kd on Protein S100-B [1] is 4.6 µM. At Protein S100-B [4], the IC50 was determined as 51.1 µM.

For `c1cc(C2=NCCCN2)ccc1OCCCCCCOc1ccc(C2=NCCCN2)cc1`, the values for the EC50 in experiment [2] and in experiment [3] were 42.7 µM and 44.1 µM, respectively. The outcome in experiment [5] was inactive.

As for `c1cc(C2=NCCN2)ccc1OCCCCCCCCOc1ccc(C2=NCCN2)cc1`, the values for the EC50 in experiment [2] and in experiment [3] were 24.3 µM and 21.8 µM, respectively. In experiment [5], the result was inactive.

As to `c1cc(C2=NCCN2)ccc1OCCCCCOc1ccc(C2=NCCN2)cc1`, the 50% effective concentration (EC50) in experiment [2] was determined as 38.9 µM; in experiment [3], 56.2 µM. In experiment [5], the outcome was inactive.

For the molecule `N=C(N)c1ccc(OCCCN(CCCOc2ccc(C(=N)N)cc2)Cc2ccccc2)cc1`, the EC50 in experiment [2] was 41 µM; in experiment [3], 51.8 µM.

On to `c1cc(C2=NCCCCN2)ccc1OCCCCCCCCOc1ccc(C2=NCCCCN2)cc1`, for which the EC50 in experiment [2] was determined as 4.8 µM; in experiment [3], 5.4 µM. Further, the result in experiment [5] was inactive.

With `CNC(=O)NC(=N)c1ccc(OCCCCCCCOc2ccc(C(=N)NC(=O)NC)cc2)cc1`, the Kd on Protein S100-B [1] worked out at 89.5 µM. The EC50 in experiment [2] came to 146 µM; in experiment [3], 131 µM. The IC50 on Protein S100-B [4] is 982 µM.

In the case of `c1cc(C2=NCCCCN2)ccc1OCCCCCOc1ccc(C2=NCCCCN2)cc1`, the EC50 in experiment [2] amounted to 19 µM; in experiment [3] it was 20 µM. In addition, the result in experiment [5] was inactive.

On to `c1cc(C2=NCCCN2)ccc1OCCCCCOc1ccc(C2=NCCCN2)cc1`, for which the EC50 in experiment [2] amounted to 284 µM; in experiment [3] it was 203 µM. Further, in experiment [5], the outcome was inactive.

Turning to `N=C(N)c1ccc(OCCCCCOc2ccc(C(=N)N)cc2)cc1` [PENTAMIDINE], the Kd on Protein S100-B [6] came to 50 µM; at Protein S100-B [7], 44 µM. In addition, the EC50 was 16.7 µM in experiment [2] and 16.3 µM in experiment [3].

`c1cc(C2=NCCCN2)ccc1OCCCCCCCOc1ccc(C2=NCCCN2)cc1`: the EC50 in experiment [2] was determined as 289 µM; in experiment [3], 612 µM. In addition, in experiment [5], the result was inactive.

Consider `N=C(NCCCCCCCN)c1ccc(OCCCCCCCCOc2ccc(C(=N)NCCCCCCCN)cc2)cc1`, for which, on Protein S100-B [1], the Kd was determined as 1.6 µM. Further, the EC50 in experiment [2] worked out at 45.8 µM; in experiment [3] it was 46.3 µM. The IC50 on Protein S100-B [4] was found to be 18.3 µM.

For the molecule `c1cc(C2=NCCCCN2)ccc1OCCCCCCCOc1ccc(C2=NCCCCN2)cc1`, the EC50 in experiment [2] was found to be 9.2 µM; in experiment [3], 7.8 µM. The result in experiment [5] was inactive.

`N=C(N)c1ccc(OCCCCCCCCOc2ccc(C(=N)N)cc2)cc1`: the EC50 in experiment [2] was found to be 234 µM; in experiment [3], 245 µM.

On to `N=C(NCCCCCCCN)c1ccc(OCCCCCCCOc2ccc(C(=N)NCCCCCCCN)cc2)cc1`, for which the Kd at Protein S100-B [1] stood at 0.5 µM. Further, the EC50 came out at 25.4 µM in experiment [2] and 24.3 µM in experiment [3]. Besides, on Protein S100-B [4], the IC50 was determined as 6.7 µM.

On to `N=C(N)c1ccc(OCCCCCCCOc2ccc(C(=N)N)cc2)cc1` [HEPTAMIDINE], for which the EC50 in experiment [2] stood at 25.6 µM; in experiment [3] it was 11.5 µM.

The record behind these values is ChEMBL document CHEMBL3763147, “Small Molecule Inhibitors of Ca(2+)-S100B Reveal Two Protein Conformations” (J Med Chem, 2016).
